Test results taken from ChEMBL document CHEMBL4715745, “Synthesis and biological evaluation of novel FK228 analogues as potential isoform selective HDAC inhibitors” (Eur J Med Chem, 2016).
pIC50: −log10 of the molar value. Each block holds one compound with its values, some of them ahead of it.

Tests used:
PC-3 = test: Growth inhibition of human PC-3 cells measured after 48 hrs by sulforhodamine B assay; assay type: functional
Outline: (§1)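 Panel of 39 human cancer cell lines tested at the Japanese Foundation for Cancer Research. Five concentrations per compound, spanning 10⁻¹¹–10⁻⁷ M, 10⁻¹⁰–10⁻⁶ M or 10⁻⁸–10⁻⁴ M, were used to build dose-response curves. GI₅₀ is the concentration giving 50% growth inhibition relative to control.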

SNB-78 = test: Growth inhibition of human SNB-78 cells measured after 48 hrs by sulforhodamine B assay; assay type: functional; outline: as §1
HCC 2998 = test: Growth inhibition of human HCC 2998 cells measured after 48 hrs by sulforhodamine B assay; assay type: functional; outline: as §1
HCT-116 = test: Growth inhibition of human HCT-116 cells measured after 48 hrs by sulforhodamine B assay; assay type: functional; outline: as §1
MKN-7 = test: Growth inhibition of human MKN-7 cells measured after 48 hrs by sulforhodamine B assay; assay type: functional; outline: as §1
DMS-273 = test: Growth inhibition of human DMS-273 cells measured after 48 hrs by sulforhodamine B assay; assay type: functional; outline: as §1
LOX IMVI = test: Growth inhibition of human LOX IMVI cells measured after 48 hrs by sulforhodamine B assay; assay type: functional; outline: as §1
SNB-75 = test: Growth inhibition of human SNB-75 cells measured after 48 hrs by sulforhodamine B assay; assay type: functional; outline: as §1
SK-OV-3 = test: Growth inhibition of human SK-OV-3 cells measured after 48 hrs by sulforhodamine B assay; assay type: functional; outline: as §1
Histone deacetylase 1 = Histone deacetylase 1 (Homo sapiens, UniProt Q13547); test: Inhibition of human HDAC1 expressed in 293T cells using Ac-KGLGK(Ac)-MCA as substrate incubated for 30 mins in presence of 0.1 mM DTT by fluorescence plate reader assay; design: species or system HEK293T
Histone deacetylase 1, sequence (Q13547 whole entry): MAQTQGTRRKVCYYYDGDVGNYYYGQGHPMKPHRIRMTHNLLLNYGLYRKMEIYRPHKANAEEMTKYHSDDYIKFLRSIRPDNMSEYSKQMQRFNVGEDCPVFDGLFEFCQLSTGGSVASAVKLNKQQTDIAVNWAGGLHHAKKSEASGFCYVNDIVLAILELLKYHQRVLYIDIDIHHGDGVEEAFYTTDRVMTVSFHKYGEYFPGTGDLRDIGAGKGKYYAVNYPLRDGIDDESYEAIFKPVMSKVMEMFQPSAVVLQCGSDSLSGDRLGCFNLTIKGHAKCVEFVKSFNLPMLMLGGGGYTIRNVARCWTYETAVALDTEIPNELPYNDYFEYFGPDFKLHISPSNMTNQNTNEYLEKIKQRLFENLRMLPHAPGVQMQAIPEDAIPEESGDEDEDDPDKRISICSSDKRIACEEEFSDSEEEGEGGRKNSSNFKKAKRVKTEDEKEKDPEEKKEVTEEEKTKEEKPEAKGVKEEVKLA

SF-539 = test: Growth inhibition of human SF-539 cells measured after 48 hrs by sulforhodamine B assay; assay type: functional; outline: as §1
DU-145 = test: Growth inhibition of human DU-145 cells measured after 48 hrs by sulforhodamine B assay; assay type: functional; outline: as §1
OVCAR-3 = test: Growth inhibition of human OVCAR-3 cells measured after 48 hrs by sulforhodamine B assay; assay type: functional; outline: as §1
RXF 631 = test: Growth inhibition of human RXF 631 cells measured after 48 hrs by sulforhodamine B assay; assay type: functional; outline: as §1
KM12 = test: Growth inhibition of human KM12 cells measured after 48 hrs by sulforhodamine B assay; assay type: functional; outline: as §1
[1] = molecular target: T1, Protein deacetylase HDAC6 (Mus musculus, UniProt Q9Z2V5); test: Inhibition of mouse HDAC6 expressed in 293T cells using Ac-KGLGK(Ac)-MCA as substrate incubated for 30 mins in presence of 0.1 mM DTT by fluorescence plate reader assay; design: species or system HEK293T
T1 sequence (Q9Z2V5 whole entry): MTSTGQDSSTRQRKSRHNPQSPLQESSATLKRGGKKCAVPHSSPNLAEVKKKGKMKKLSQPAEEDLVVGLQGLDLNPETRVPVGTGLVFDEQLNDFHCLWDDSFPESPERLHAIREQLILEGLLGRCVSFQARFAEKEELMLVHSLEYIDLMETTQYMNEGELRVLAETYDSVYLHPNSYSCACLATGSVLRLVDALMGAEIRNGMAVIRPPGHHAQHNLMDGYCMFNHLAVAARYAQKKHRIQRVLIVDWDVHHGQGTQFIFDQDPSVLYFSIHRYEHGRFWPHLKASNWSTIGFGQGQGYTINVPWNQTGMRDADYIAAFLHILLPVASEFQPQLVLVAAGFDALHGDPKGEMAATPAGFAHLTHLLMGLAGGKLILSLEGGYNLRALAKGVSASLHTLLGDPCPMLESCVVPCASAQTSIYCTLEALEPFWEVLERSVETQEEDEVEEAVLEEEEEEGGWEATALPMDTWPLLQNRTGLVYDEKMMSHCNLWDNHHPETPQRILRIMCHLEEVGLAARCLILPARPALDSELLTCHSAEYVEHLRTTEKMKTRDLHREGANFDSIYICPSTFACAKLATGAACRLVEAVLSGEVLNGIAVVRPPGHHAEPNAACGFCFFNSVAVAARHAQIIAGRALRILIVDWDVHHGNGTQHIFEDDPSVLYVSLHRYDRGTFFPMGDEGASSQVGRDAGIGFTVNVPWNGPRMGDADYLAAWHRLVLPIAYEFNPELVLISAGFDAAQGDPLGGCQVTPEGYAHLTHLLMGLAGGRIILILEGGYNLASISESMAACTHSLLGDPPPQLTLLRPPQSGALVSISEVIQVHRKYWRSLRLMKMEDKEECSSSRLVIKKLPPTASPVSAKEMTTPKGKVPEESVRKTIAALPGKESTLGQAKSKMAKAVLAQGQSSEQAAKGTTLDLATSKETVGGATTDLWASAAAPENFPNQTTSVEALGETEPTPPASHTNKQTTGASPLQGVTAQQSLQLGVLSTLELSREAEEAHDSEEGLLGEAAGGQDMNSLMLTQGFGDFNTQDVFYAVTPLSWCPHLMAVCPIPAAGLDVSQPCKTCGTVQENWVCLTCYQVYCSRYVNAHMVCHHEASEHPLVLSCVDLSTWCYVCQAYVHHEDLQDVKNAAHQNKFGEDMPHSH
Outline: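 HDAC enzyme assay run in the presence of 0.1 mM dithiothreitol (DTT); IC₅₀ determined.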

MKN-74 = test: Growth inhibition of human MKN-74 cells measured after 48 hrs by sulforhodamine B assay; assay type: functional; outline: as §1
St-4 = test: Growth inhibition of human St-4 cells measured after 48 hrs by sulforhodamine B assay; assay type: functional; outline: as §1
SF-295 = test: Growth inhibition of human SF-295 cells measured after 48 hrs by sulforhodamine B assay; assay type: functional; outline: as §1
[2] = Growth inhibition of human HBC4 cells measured after 48 hrs by sulforhodamine B assay; assay type: functional; outline: as §1
MKN-1 = test: Growth inhibition of human MKN-1 cells measured after 48 hrs by sulforhodamine B assay; assay type: functional; outline: as §1
SF-268 = test: Growth inhibition of human SF-268 cells measured after 48 hrs by sulforhodamine B assay; assay type: functional; outline: as §1
DMS-114 = test: Growth inhibition of human DMS-114 cells measured after 48 hrs by sulforhodamine B assay; assay type: functional; outline: as §1
HT-29 = test: Growth inhibition of human HT-29 cells measured after 48 hrs by sulforhodamine B assay; assay type: functional; outline: as §1
NCI-H522 = test: Growth inhibition of human NCI-H522 cells measured after 48 hrs by sulforhodamine B assay; assay type: functional; outline: as §1
MKN-28 = test: Growth inhibition of human MKN-28 cells measured after 48 hrs by sulforhodamine B assay; assay type: functional; outline: as §1
NCI-H226 = test: Growth inhibition of human NCI-H226 cells measured after 48 hrs by sulforhodamine B assay; assay type: functional; outline: as §1
MKN-45 = test: Growth inhibition of human MKN-45 cells measured after 48 hrs by sulforhodamine B assay; assay type: functional; outline: as §1
A549 = test: Growth inhibition of human A549 cells measured after 48 hrs by sulforhodamine B assay; assay type: functional; outline: as §1
NCI-H460 = test: Growth inhibition of human NCI-H460 cells measured after 48 hrs by sulforhodamine B assay; assay type: functional; outline: as §1
MDA-MB-231 = test: Growth inhibition of human MDA-MB-231 cells measured after 48 hrs by sulforhodamine B assay; assay type: functional; outline: as §1
OVCAR-5 = test: Growth inhibition of human OVCAR-5 cells measured after 48 hrs by sulforhodamine B assay; assay type: functional; outline: as §1
OVCAR-4 = test: Growth inhibition of human OVCAR-4 cells measured after 48 hrs by sulforhodamine B assay; assay type: functional; outline: as §1
[3] = Growth inhibition of human BSY1 cells measured after 48 hrs by sulforhodamine B assay; assay type: functional; settings: BSY-1; outline: as §1
U-251 = test: Growth inhibition of human U-251 cells measured after 48 hrs by sulforhodamine B assay; assay type: functional; outline: as §1
ACHN = test: Growth inhibition of human ACHN cells measured after 48 hrs by sulforhodamine B assay; assay type: functional; outline: as §1
[4] = Growth inhibition of human HBC5 cells measured after 48 hrs by sulforhodamine B assay; assay type: functional; outline: as §1
[5] = Selectivity index, ratio of IC50 for mouse HDAC6 expressed in 293T cells to IC50 for human HDAC1 expressed in 293T cells using Ac-KGLGK(Ac)-MCA as substrate incubated for 30 mins in presence of 0.1 mM DTT by fluorescence plate reader assay; settings: 0.5 h
Outline: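 Ratio of HDAC6 IC₅₀ to HDAC1 IC₅₀, taken as selectivity for class I HDAC1 over class II HDAC6. Both enzyme assays were run in the presence of 0.1 mM DTT.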

MCF7 = test: Growth inhibition of human MCF7 cells measured after 48 hrs by sulforhodamine B assay; assay type: functional; outline: as §1
NCI-H23 = test: Growth inhibition of human NCI-H23 cells measured after 48 hrs by sulforhodamine B assay; assay type: functional; outline: as §1
HCT-15 = test: Growth inhibition of human HCT-15 cells measured after 48 hrs by sulforhodamine B assay; assay type: functional; outline: as §1
OVCAR-8 = test: Growth inhibition of human OVCAR-8 cells measured after 48 hrs by sulforhodamine B assay; assay type: functional; outline: as §1

GI50 (PC-3): 0.069 µM
GI50 (HCC 2998): 0.027 µM
GI50 (HCT-116): 0.022 µM
GI50 (MKN-7): 0.28 µM
GI50 (SK-OV-3): 0.023 µM
pIC50 (Histone deacetylase 1): 9.02
GI50 (DU-145): 0.037 µM
GI50 (OVCAR-3): 0.04 µM
pIC50 [1]: 5.07
GI50 (MKN-74): 0.044 µM
GI50 (MKN-1): 0.021 µM
GI50 (HT-29): 0.033 µM
GI50 (NCI-H522): 0.01 µM
GI50 (MKN-28): 0.27 µM
GI50 (NCI-H226): 0.059 µM
GI50 (MKN-45): 0.24 µM
GI50 (A549): 0.023 µM
GI50 (NCI-H460): 0.039 µM
GI50 (MDA-MB-231): 0.039 µM
GI50 (OVCAR-5): 0.031 µM
GI50 (OVCAR-4): 0.087 µM
GI50 (U-251): 0.01 µM
GI50 (ACHN): 0.2 µM
GI50 (MCF7): 0.052 µM
GI50 (NCI-H23): 0.039 µM
GI50 (HCT-15): 0.59 µM
GI50 (OVCAR-8): 0.042 µM
SMILES: CC(C)C[C@H]1NC(=O)[C@H]2CSSCC/C=C/[C@H](CC(=O)N[C@H](C(C)C)C(=O)N2)OC(=O)CNC1=O
GI50 (SNB-78): 0.03 µM
GI50 (DMS-273): 0.074 µM
GI50 (LOX IMVI): 0.023 µM
GI50 (SNB-75): 0.043 µM
GI50 (SF-539): 0.057 µM
GI50 (RXF 631): 0.068 µM
GI50 (KM12): 0.033 µM
GI50 (St-4): 0.23 µM
GI50 (SF-295): 1.1 µM
GI50 [2]: 0.07 µM
GI50 (SF-268): 0.011 µM
GI50 (DMS-114): 0.036 µM
GI50 [3]: 0.069 µM
GI50 [4]: 0.27 µM
Ratio IC50 [5]: 8804

GI50 (PC-3): 1.1 µM
GI50 (HCC 2998): 1.1 µM
GI50 (HCT-116): 0.25 µM
GI50 (MKN-7): 1.9 µM
GI50 (SK-OV-3): 1.2 µM
pIC50 (Histone deacetylase 1): 7.39
GI50 (DU-145): 0.59 µM
GI50 (OVCAR-3): 1.1 µM
pIC50 [1]: 6.45
GI50 (MKN-74): 0.5 µM
GI50 (MKN-1): 0.29 µM
GI50 (HT-29): 0.57 µM
GI50 (NCI-H522): 0.2 µM
GI50 (MKN-28): 2.1 µM
GI50 (NCI-H226): 1.2 µM
GI50 (MKN-45): 1.8 µM
GI50 (A549): 0.88 µM
GI50 (NCI-H460): 1.1 µM
GI50 (MDA-MB-231): 1.2 µM
GI50 (OVCAR-5): 1.4 µM
GI50 (OVCAR-4): 1.9 µM
GI50 (U-251): 1.5 µM
GI50 (ACHN): 11 µM
GI50 (MCF7): 1.9 µM
GI50 (NCI-H23): 1.1 µM
GI50 (HCT-15): 26 µM
GI50 (OVCAR-8): 1.4 µM
SMILES: CC(C)[C@H]1NC(=O)C[C@H]2/C=C/CCSSC[C@@H](NC1=O)C(=O)N[C@@H](Cc1ccccc1)C(=O)NCC(=O)O2
GI50 (SNB-78): 0.54 µM
GI50 (DMS-273): 1.5 µM
GI50 (LOX IMVI): 0.16 µM
GI50 (SNB-75): 1.3 µM
GI50 (SF-539): 0.86 µM
GI50 (RXF 631): 1.8 µM
GI50 (KM12): 0.74 µM
GI50 (St-4): 2 µM
GI50 (SF-295): 1.8 µM
GI50 [2]: 0.69 µM
GI50 (SF-268): 0.22 µM
GI50 (DMS-114): 0.62 µM
GI50 [3]: 1.3 µM
GI50 [4]: 1.9 µM
Ratio IC50 [5]: 9
